# Source: ChEMBL document CHEMBL1795327, “Novel 4-phenylpiperidine-2,6-dione derivatives. Ligands for α₁-adrenoceptor subtypes” (Eur J Med Chem, 2011)
# Active and inactive are the calls of the source. No cut-off for these calls is given here.
# Tests used:
# [1] = target: T1, Alpha-1A adrenergic receptor (Homo sapiens, UniProt P35348); test: Displacement of [125I]BE-2254 from human adrenergic alpha1A receptor expressed in HEK293 cells; type: cell-based
# T1 sequence (P35348 whole entry): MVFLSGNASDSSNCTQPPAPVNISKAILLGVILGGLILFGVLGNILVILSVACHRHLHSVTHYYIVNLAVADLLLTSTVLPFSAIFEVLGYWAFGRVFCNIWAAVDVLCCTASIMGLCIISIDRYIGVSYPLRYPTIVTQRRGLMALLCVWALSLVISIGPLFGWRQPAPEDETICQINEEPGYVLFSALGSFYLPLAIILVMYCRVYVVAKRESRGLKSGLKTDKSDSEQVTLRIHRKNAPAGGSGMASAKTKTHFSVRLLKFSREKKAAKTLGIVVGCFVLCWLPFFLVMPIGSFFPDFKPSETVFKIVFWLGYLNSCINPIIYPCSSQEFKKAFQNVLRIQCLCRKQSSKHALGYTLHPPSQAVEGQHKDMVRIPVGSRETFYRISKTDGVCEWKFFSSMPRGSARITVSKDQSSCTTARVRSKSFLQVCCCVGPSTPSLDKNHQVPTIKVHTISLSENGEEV
# How it was run: (§1)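 Membranes came from HEK293 cells stably expressing human α1A-, α1B- or α1D-AR, selected with geneticin. Cells were washed in PBS pH 7.6, homogenized, and spun at 30,000 × g for 10 min. The radioligand was [125I]BE 2254. Affinities are pKi, given as mean ± SE of three experiments run in duplicate.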
# [2] = target: T2, Alpha-1B adrenergic receptor (Homo sapiens, UniProt P35368); test: Displacement of [125I]BE-2254 from human adrenergic Alpha-1B receptor expressed in HEK293 cells; type: cell-based; how it was run: as §1
# T2 sequence (P35368 whole entry): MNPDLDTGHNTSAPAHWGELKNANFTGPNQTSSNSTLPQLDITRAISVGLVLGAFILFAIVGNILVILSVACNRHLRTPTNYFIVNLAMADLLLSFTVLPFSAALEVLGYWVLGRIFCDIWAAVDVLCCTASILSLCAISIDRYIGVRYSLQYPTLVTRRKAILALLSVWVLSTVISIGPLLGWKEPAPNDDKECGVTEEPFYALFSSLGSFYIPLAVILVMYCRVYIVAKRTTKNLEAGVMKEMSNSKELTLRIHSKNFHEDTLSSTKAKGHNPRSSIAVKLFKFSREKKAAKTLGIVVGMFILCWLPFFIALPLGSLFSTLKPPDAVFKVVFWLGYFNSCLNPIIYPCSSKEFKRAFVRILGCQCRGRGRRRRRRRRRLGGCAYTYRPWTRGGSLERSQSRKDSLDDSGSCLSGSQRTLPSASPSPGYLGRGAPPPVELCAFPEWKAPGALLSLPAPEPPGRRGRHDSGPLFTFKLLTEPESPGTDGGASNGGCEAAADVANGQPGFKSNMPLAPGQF
# [3] = target: T3, Alpha-1D adrenergic receptor (Homo sapiens, UniProt P25100); test: Displacement of [125I]BE-2254 from human adrenergic Alpha-1D receptor expressed in HEK293 cells; type: cell-based; how it was run: as §1
# T3 sequence (P25100 whole entry): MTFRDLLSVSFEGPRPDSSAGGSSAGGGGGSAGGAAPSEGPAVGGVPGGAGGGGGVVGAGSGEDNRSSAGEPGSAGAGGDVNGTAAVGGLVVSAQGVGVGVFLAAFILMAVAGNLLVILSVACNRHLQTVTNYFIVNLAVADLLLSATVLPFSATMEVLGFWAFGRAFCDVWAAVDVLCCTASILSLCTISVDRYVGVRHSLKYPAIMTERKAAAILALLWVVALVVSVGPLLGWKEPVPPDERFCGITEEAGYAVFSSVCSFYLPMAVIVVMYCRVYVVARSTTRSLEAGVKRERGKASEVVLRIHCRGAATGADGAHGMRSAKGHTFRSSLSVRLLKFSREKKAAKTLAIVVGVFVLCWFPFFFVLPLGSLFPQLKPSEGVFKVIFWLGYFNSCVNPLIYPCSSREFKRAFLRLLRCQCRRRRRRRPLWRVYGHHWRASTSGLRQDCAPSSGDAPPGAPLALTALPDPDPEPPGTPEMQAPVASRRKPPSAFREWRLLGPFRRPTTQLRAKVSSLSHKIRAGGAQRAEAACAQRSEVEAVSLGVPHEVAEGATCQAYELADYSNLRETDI
# [4] = target: T2, Alpha-1B adrenergic receptor; test: Binding affinity to adrenergic Alpha-1B receptor
# How it was run: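 Human α1B-adrenoceptor stably expressed in HEK293 cells, transfected with a pRSVICAT vector and selected with geneticin. Membranes were prepared by scraping cells, homogenizing them and centrifuging at 30,000 × g for 10 min. Values are pKi, mean ± SE of three experiments run in duplicate.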
# [5] = target: T1, Alpha-1A adrenergic receptor; test: Antagonist activity at human adrenergic alpha1A receptor expressed in HEK293 cells assessed as inhibition of norepinephrine-induced [3H]inositol phosphate hydrolysis by scintillation counting; type: functional, cell-based
# How it was run: (§2)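 HEK293 cells stably transfected with human α1A-, α1B- or α1D-AR cDNA were prelabelled with myo-[3H]inositol, then given Krebs Ringer bicarbonate buffer with LiCl. Cells were incubated 60 min with or without NE and graded compound concentrations. The reaction was stopped with 20 mM formic acid. [3H]InsPs were isolated by anion exchange and counted by scintillation. Values (±SE) came from concentration-response inhibition curves.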
# [6] = target: T2, Alpha-1B adrenergic receptor; test: Antagonist activity against human cloned adrenergic Alpha-1B receptor expressed in HEK293 cells assessed as inhibition of norepinephrine-induced [3H]inositol phosphate hydrolysis by scintillation counting; type: functional, cell-based; how it was run: as §2
# [7] = target: T3, Alpha-1D adrenergic receptor; test: Antagonist activity against human cloned adrenergic Alpha-1D receptor expressed in HEK293 cells assessed as inhibition of norepinephrine-induced [3H]inositol phosphate hydrolysis by scintillation counting; type: functional, cell-based; how it was run: as §2
# [8] = target: T4, Alpha-1A adrenergic receptor (Homo sapiens) (UniProt P35348); test: Antagonist activity at human adrenergic alpha1A receptor expressed in HEK293 cells assessed as [3H]inositol phosphate formation at 10 uM by scintillation counting; type: functional, cell-based
# T4 sequence (whole entry): T1 sequence (P35348 whole entry)
# How it was run: (§3)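 Stably transfected HEK293 cells expressing human α1A-, α1B- or α1D-AR were labelled with myo-[3H]inositol and moved to Krebs Ringer bicarbonate buffer containing LiCl. They were incubated 60 min with or without NE, in the presence or absence of test compound. After a formic acid stop and sonication, [3H]InsPs were separated by anion-exchange chromatography and counted by scintillation.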
# [9] = target: T5, Alpha-1B adrenergic receptor (Homo sapiens) (UniProt P35368); test: Antagonist activity at human adrenergic Alpha-1B receptor expressed in HEK293 cells assessed as [3H]inositol phosphate formation at 10 uM by scintillation counting; type: functional, cell-based; how it was run: as §3
# T5 sequence (whole entry): T2 sequence (P35368 whole entry)
# [10] = target: T6, Alpha-1D adrenergic receptor (Homo sapiens) (UniProt P25100); test: Antagonist activity at human adrenergic Alpha-1D receptor expressed in HEK293 cells assessed as [3H]inositol phosphate formation at 10 uM by scintillation counting; type: functional, cell-based; how it was run: as §3
# T6 sequence (whole entry): T3 sequence (P25100 whole entry)
SMILES,Ki [1] [nM],Ki [2] [nM],Ki [3] [nM],further results
COc1ccccc1N1CCN(CCCCN2C(=O)CC(c3ccc([N+](=O)[O-])cc3)CC2=O)CC1,20.9,209,53.7,–
CC(C)(C)c1ccc(N2CCN(CCn3c(=O)[nH]c4c([nH]c5ccccc54)c3=O)CC2)cc1,–,–,–,pKi ([3]; hek293): 7.7
O=C1CC(c2ccc(Cl)cc2)CC(=O)N1CCN1CCN(c2ccccc2Cl)CC1,6920,10000,1510,–
COc1ccc(Cl)cc1N1CCN(CCCN2C(=O)CC(c3ccccc3)CC2=O)CC1,191,331,389,–
COc1ccccc1N1CCN(CCCCCN2C(=O)CC(c3ccccc3)CC2=O)CC1,21.9,97.7,30.9,–
O=C1CC(c2ccccc2)CC(=O)N1CCN1CCN(c2ccccc2Cl)CC1,3240,2240,631,–
O=C1CC(c2ccccc2)CC(=O)N1CCCN1CCN(c2ccccc2Cl)CC1,47.9,112,43.7,–
COc1ccccc1N1CCN(CCN2C(=O)CC3(CCCC3)CC2=O)CC1,–,–,–,Ki [4]: 50.1 nM
COc1ccccc1N1CCN(CCn2c(=O)[nH]c3c([nH]c4ccccc43)c2=O)CC1,–,–,–,pKi ([1]; hek293): 9.57
COc1ccc(Cl)cc1N1CCN(CCCCN2C(=O)CC(c3ccccc3)CC2=O)CC1,36.3,107,38.9,–
O=C1CC(c2ccccc2)CC(=O)N1CCCCN1CCN(c2ccccc2Cl)CC1,15.8,30.2,33.9,–
COc1ccccc1N1CCN(CCCN2C(=O)CC(c3ccc([N+](=O)[O-])cc3)CC2=O)CC1,14.1,129,67.6,–
O=C1CC(c2ccc(Cl)cc2)CC(=O)N1CCCN1CCN(c2ccccc2Cl)CC1,49,135,63.1,–
COc1ccccc1N1CCN(CCCCN2C(=O)CC3(CCc4ccccc43)CC2=O)CC1,9.77,72.4,16.2,Ki [5]: 10 nM; Ki [6]: 20 nM; Ki [7]: 5.01 nM; Activity [8]: inactive; Activity [9]: inactive; Activity [10]: inactive

# More lines, main results first:
Ki [1] [nM],Ki [2] [nM],Ki [3] [nM],SMILES,further results
28.2,126,69.2,COc1ccccc1N1CCN(CCCN2C(=O)CC(c3ccc(Cl)cc3)CC2=O)CC1,–
63.1,234,75.9,COc1ccccc1N1CCN(CCCN2C(=O)CC3(CCc4ccccc43)CC2=O)CC1,–
67.6,245,72.4,COc1ccccc1N1CCN(CCCCN2C(=O)CC(c3ccc(Cl)cc3)CC2=O)CC1,–
95.5,151,77.6,COc1ccc(Cl)cc1N1CCN(CCCCN2C(=O)CC(C)(c3ccccc3)CC2=O)CC1,–
46.8,112,45.7,COc1ccccc1N1CCN(CCCN2C(=O)CC(c3ccccc3)CC2=O)CC1,–
22.4,56.2,14.5,COc1ccccc1N1CCN(CCCCN2C(=O)CC(C)(c3ccccc3)CC2=O)CC1,Ki [5]: 31.6 nM; Ki [6]: 7.94 nM; Ki [7]: 0.501 nM; Activity [8]: inactive; Activity [9]: inactive; Activity [10]: inactive
10.2,129,51.3,COc1ccccc1N1CCN(CCCN2C(=O)CC(C)(c3ccccc3)CC2=O)CC1,–
1.82,24,15.8,COc1ccccc1N1CCN(CCCCN2C(=O)CC(c3ccccc3)CC2=O)CC1,Ki [5]: 2.51 nM; Ki [6]: 3.98 nM; Ki [7]: 2 nM; Activity [8]: inactive; Activity [9]: inactive; Activity [10]: inactive
1700,112,692,COc1ccccc1N1CCN(CCN2C(=O)CC(c3ccc(Cl)cc3)CC2=O)CC1,–
3390,5010,912,COc1ccccc1N1CCN(CCN2C(=O)CC3(CCc4ccccc43)CC2=O)CC1,–
34.7,195,97.7,COc1ccc(Cl)cc1N1CCN(CCCN2C(=O)CC(C)(c3ccccc3)CC2=O)CC1,–
3470,7410,1320,COc1ccccc1N1CCN(CCN2C(=O)CC(c3ccccc3)CC2=O)CC1,–
